Laboratory results published in ChEMBL document CHEMBL1125928, “Isoprenyl phosphinylformates: new inhibitors of squalene synthetase” (J Med Chem, 1991).

Experiments:
Homo sapiens [1] = species on record: Homo sapiens; experiment: Compound was tested for the inhibition of cholesterol biosynthesis from [14C]- acetate in freshly isolated from human skin fibroblasts; inactive at 15 uM; format: functional, organism-based
Rattus norvegicus [2] = species on record: Rattus norvegicus; experiment: Compound was tested for the inhibition of cholesterol biosynthesis from [14C]- acetate in freshly isolated rat hepatocytes; format: functional; details: Hepatocyte, read-out: I50
Squalene synthase [3] = molecular target: T1, Squalene synthase (Rattus norvegicus, UniProt Q02769); experiment: Inhibitory activity against liver microsomal Squalene synthase; details: read-out: I50
T1 sequence (Q02769 whole entry): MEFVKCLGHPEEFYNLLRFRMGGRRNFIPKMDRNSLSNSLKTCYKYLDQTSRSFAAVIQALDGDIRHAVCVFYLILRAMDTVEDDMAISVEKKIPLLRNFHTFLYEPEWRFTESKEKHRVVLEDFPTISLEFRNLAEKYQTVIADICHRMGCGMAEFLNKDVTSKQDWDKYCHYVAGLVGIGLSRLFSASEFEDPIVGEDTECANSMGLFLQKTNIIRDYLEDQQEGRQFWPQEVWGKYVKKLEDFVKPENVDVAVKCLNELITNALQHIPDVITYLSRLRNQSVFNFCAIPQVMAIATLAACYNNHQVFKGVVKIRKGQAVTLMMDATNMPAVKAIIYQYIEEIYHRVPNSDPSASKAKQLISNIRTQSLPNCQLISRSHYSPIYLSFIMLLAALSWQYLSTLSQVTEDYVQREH

Homo sapiens [4] = species on record: Homo sapiens; experiment: Compound was tested for the inhibition of cholesterol biosynthesis from [14C]- acetate in freshly isolated from human skin fibroblasts; inactive at 100 uM; format: functional, organism-based
Homo sapiens [5] = species on record: Homo sapiens; experiment: Compound was tested for the inhibition of cholesterol biosynthesis from [14C]- acetate in freshly isolated from human skin fibroblasts; inactive at 300 uM; format: functional, organism-based
Homo sapiens [6] = species on record: Homo sapiens; experiment: Compound was tested for the inhibition of cholesterol biosynthesis from [14C]- acetate in freshly isolated from human skin fibroblasts; format: functional, organism-based; details: read-out: I50
Rattus norvegicus [7] = species on record: Rattus norvegicus; experiment: Compound was tested for the inhibition of cholesterol biosynthesis from [14C]- acetate in freshly isolated rat hepatocytes; inactive at 200 uM; format: functional; details: hepatocyte
Squalene synthase [8] = molecular target: T1, Squalene synthase; experiment: Inhibitory activity against microsomal squalene synthase
Homo sapiens [9] = species on record: Homo sapiens; experiment: Compound was tested for the inhibition of cholesterol biosynthesis from [14C]- acetate in freshly isolated from human skin fibroblasts; inactive at 30 uM; format: functional
[10] = compound: CC(C)=CCC/C(C)=C/CC/C(C)=C/COP(=O)(O)OP(=O)(O)O; experiment: Competitive inhibitory activity against microsomal Squalene synthase
In short: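 Rat microsomal enzyme; inhibitor at 0, 2.5, 10 and 30 μM against FPP varied from 5 to 50 μM, with NADPH held saturating at 0.9 mM. Inhibition type and Ki were taken from double-reciprocal (Lineweaver-Burk) plots of the kinetic data.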

`CC(C)=CCC/C(C)=C/CC/C(C)=C/CCOP(=O)([O-])C(=O)[O-].[Na+].[Na+]` was tested, and the I50 (Homo sapiens [1]) was “Inactive”, the IC50 (Rattus norvegicus [2]) was 6 µM and the IC50 (Squalene synthase [3]) was 8.7 µM.

With `CC(C)=CCC/C(C)=C/CC/C(C)=C/CCP(=O)([O-])CC(=O)[O-].[K+].[K+]` the I50 (Homo sapiens [4]) was “Inactive” and the IC50 (Rattus norvegicus [2]) was 71 µM.

For `CC(C)=CCC/C(C)=C/CC/C(C)=C/CCCP(=O)([O-])C(=O)[O-].[Na+].[Na+]`, the I50 (Homo sapiens [5]) was “Inactive”, the IC50 (Rattus norvegicus [2]) was 30 µM and the IC50 (Squalene synthase [3]) was 31.8 µM.

`CC(C)=CCC/C(C)=C/CC/C(C)=C/CCC[PH](=O)O` showed an IC50 (Squalene synthase [3]) of 197 µM.

For `CCOC(=O)P(=O)(O)OCC/C=C(\C)CC/C=C(\C)CCC=C(C)C`, the IC50 (Homo sapiens [6]) was 12 µM, the IC50 (Rattus norvegicus [2]) was 9 µM and the IC50 (Squalene synthase [3]) was 106 µM.

`CC(C)=CCC/C(C)=C/CC/C(C)=C/COP(=O)(O)CC(=O)O` was tested, and the IC50 (Rattus norvegicus [2]) was 273 µM and the IC50 (Squalene synthase [3]) was 86 µM.

For `CC(C)=CCC/C(C)=C/CC/C(C)=C/CCP(=O)(O)CP(=O)(O)O`, the I50 (Homo sapiens [4]) was “Inactive”, the I50 (Rattus norvegicus [7]) was “Inactive” and the Ki (Squalene synthase [8]) was 10 µM.

Work on `CC(C)=CCC/C(C)=C/CC/C(C)=C/CCCOP(=O)(O)C(=O)O` yielded an IC50 (Squalene synthase [3]) of 41.6 µM.

With `CC(C)=CCC/C(C)=C/CC/C(C)=C/CCP(=O)([O-])C(=O)[O-].[Na+].[Na+]` the IC50 (Rattus norvegicus [2]) was 5.7 µM, the IC50 (Squalene synthase [3]) was 100 µM and the I50 (Homo sapiens [9]) was “Inactive”.

`CCOC(=O)P(=O)(O)CCC/C=C(\C)CC/C=C(\C)CCC=C(C)C` showed an IC50 (Homo sapiens [6]) of 2.2 µM, an IC50 (Rattus norvegicus [2]) of 24 µM and an IC50 (Squalene synthase [3]) of 112 µM.

B1: Squalene synthase (Rattus norvegicus), Q02769 (protein)
chain: MEFVKCLGHPEEFYNLLRFRMGGRRNFIPKMDRNSLSNSLKTCYKYLDQTSRSFAAVIQALDGDIRHAVCVFYLILRAMDTVEDDMAISVEKKIPLLRNFHTFLYEPEWRFTESKEKHRVVLEDFPTISLEFRNLAEKYQTVIADICHRMGCGMAEFLNKDVTSKQDWDKYCHYVAGLVGIGLSRLFSASEFEDPIVGEDTECANSMGLFLQKTNIIRDYLEDQQEGRQFWPQEVWGKYVKKLEDFVKPENVDVAVKCLNELITNALQHIPDVITYLSRLRNQSVFNFCAIPQVMAIATLAACYNNHQVFKGVVKIRKGQAVTLMMDATNMPAVKAIIYQYIEEIYHRVPNSDPSASKAKQLISNIRTQSLPNCQLISRSHYSPIYLSFIMLLAALSWQYLSTLSQVTEDYVQREH
With B1 the Km [10] was 12.7 µM.
